{"source": "ChEMBL document CHEMBL1914386", "about": "“Neopetrosiquinones A and B, sesquiterpene benzoquinones isolated from the deep-water sponge Neopetrosia cf. proxima” (Bioorg Med Chem, 2011)", "key": {"PANC-1": {"test_system": "PANC-1", "assay": "Cytotoxicity against human PANC1 cells after 48 hrs by MTT assay", "type": "functional, cell-based", "details": "PANC-1, 48 h", "in_short": "(§1)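 Proliferation of human tumour lines obtained from ATCC: A549 lung adenocarcinoma (CCL-185), PANC-1 pancreatic (CRL-1469), AsPC-1 pancreatic (CRL-1682) and DLD-1 colorectal adenocarcinoma. The assay was run by a protocol described earlier.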"}, "A549": {"test_system": "A549", "assay": "Cytotoxicity against human A549 cells after 48 hrs by MTT assay", "type": "functional, cell-based", "details": "A549, 48 h", "in_short": "as §1"}, "ASPC1": {"test_system": "ASPC1", "assay": "Cytotoxicity against human AsPC1 cells after 48 hrs by MTT assay", "type": "functional, cell-based", "details": "ASPC1, 48 h", "in_short": "as §1"}, "DLD-1": {"test_system": "DLD-1", "assay": "Cytotoxicity against human DLD1 cells after 48 hrs by MTT assay", "type": "functional, cell-based", "details": "DLD-1, 48 h", "in_short": "as §1"}, "[1]": {"assay": "Cytotoxicity against human NCI-ADR-RES cells after 48 hrs by MTT assay", "type": "functional, cell-based"}, "[2]": {"molecular_target": "TCF4/beta-catenin (Homo sapiens) (UniProt P35222+Q9NQB0)", "assay": "Inhibition of GST-tagged T cell factor4/[…] interaction assessed as reduction in alkaline phosphatase level", "type": "cell-based"}, "Trypanosoma cruzi": {"test_system": "Trypanosoma cruzi", "assay": "Antitrypanosomal activity against Trypanosoma cruzi Tulahuen assessed as parasite growth after 10 days by nephelometry", "type": "functional", "details": "240 h"}}, "note": "Calls of active or inactive are those of the source. The calls are words filed in the database; no cut-off is given here."}
{"smiles": "C[C@]1(C=O)CCC[C@]2(C)c3cc4c(cc3C(=O)C[C@@H]12)C(=O)C=CC4=O", "values": [{"measurement": "IC50", "setting": "PANC-1", "result": 6.1, "unit": "µM"}, {"measurement": "IC50", "setting": "A549", "result": "> 14.8", "unit": "µM"}, {"measurement": "IC50", "setting": "ASPC1", "result": 6.1, "unit": "µM"}, {"measurement": "IC50", "setting": "DLD-1", "result": 3.7, "unit": "µM"}, {"measurement": "IC50", "setting": "[1]", "result": "> 14.8", "unit": "µM"}]}
{"smiles": "C[C@@]12CCC(=O)c3coc(c31)C(=O)c1cc3c(cc12)C(=O)C=CC3=O", "values": [{"measurement": "inhibition", "setting": "[2]", "result": "inactive"}]}
{"smiles": "C[C@]1(CO)CCC[C@]2(C)c3cc4c(cc3C=C[C@@H]12)C(=O)C=CC4=O", "values": [{"measurement": "IC50", "setting": "PANC-1", "result": 13.8, "unit": "µM"}, {"measurement": "IC50", "setting": "A549", "result": "> 15.5", "unit": "µM"}, {"measurement": "IC50", "setting": "ASPC1", "result": "> 15.5", "unit": "µM"}, {"measurement": "IC50", "setting": "DLD-1", "result": 9.8, "unit": "µM"}, {"measurement": "IC50", "setting": "[1]", "result": "> 15.5", "unit": "µM"}]}
{"smiles": "CC1(C)CCC[C@@]2(C)c3cc4c(cc3CC[C@H]12)C(=O)C=CC4=O", "note": "[CYCLOZONARONE]", "values": [{"measurement": "GI50", "setting": "Trypanosoma cruzi", "result": 0.7, "unit": "µM"}]}
